Only some compounds are listed: those with a hit (about 1.5% of all), similar ones and a draw of the others.
Rev-erbA mod – modulators of human Rev-erb alpha DNA binding; Rev-erbα–FITC-DNA binding, fluorescence polarization, 90 min; activity, % at 10 µM; 370,000 tested, 0.79% active; AID 1259318;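 active means activity above about 14%, limit read from the data; passing the limit was not always enough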;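 further: 0% = DMSO wells with 35 nM protein and 100% = DMSO wells with 750 nM protein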
aDG glyco up – increases alpha dystroglycan glycosylation | Pro5-aDG cells, alpha-DG glycosylation AlphaScreen (IIH6); 0% Pro5, 100% B10-LARGE cell signal | activation, % at 10 µM | 360,000 tested, 0.22% active;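 active means activation of at least 8% versus controls, or a plate z-score of at least 8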;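 further: Pro5 are CHO cells carrying HIG-tagged alpha-DG that lacks glycosylation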
CSN deneddyl inh – inhibitors of human CSN-mediated cullin deneddylation; 360,000 tested, 0.38% active; Purified CSN, SCF-Nedd8-OG deneddylation, fluorescence polarization; inhibition, % at 12.5 µM;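 active means pattern-corrected inhibition above about 35%, with an unprinted fluorescence ratio check between 0.5 and 1.5, limit read from the data, passing the limit was not always enough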;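 further: 0% = enzyme with substrate and 100% = substrate without enzyme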
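Material: human Csn5 produced in HEK293T cells; Input: enzyme 0.24 nM; Reagent: SCFSkp2-Nedd8OG substrate at 10 nM final; Dosing: 12.5 µM compound; Incubation: 90 min reaction at room temperature; Detection: fluorescence polarization of the substrate; Evaluation: % inhibition of substrate cleavage by Csn5; Control set: substrate-only high control, full reaction low control.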
HNF4A DNA FP – change in binding of human HNF4 alpha to DNA | P41235 | HNF4a-FITC DNA binding, fluorescence polarization, 1 h | activity change, % at 10 µM | 360,000 tested, 0.3% active | AID 1224865; in the data active means activity change above about 30%, passing the limit was not always enough
CSN5 deneddyl – validation of inhibitors of human CSN-mediated cullin deneddylation | shares compounds with CSN deneddyl inh | Csn5 deneddylation of SCF-Nedd8OG, fluorescence polarization, 90 min | inhibition, % at 16.6 µM | 540 tested, 62% active; in the data active means inhibition above about 50%;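 further: 0% = DMSO with enzyme and 100% = no enzyme wells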
MMP-2 counter – blocks human MMP-2 in a CSN deneddylation counter-screen | shares compounds with CSN deneddyl inh | inhibition, % at 16.6 µM | recombinant MMP-2, FRET substrate fluorescence, 60 min | AID 720655 | 540 tested, 33% active;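 active means corrected plate-normalized z-score of 5 or more, or -5 or less, or inhibition of 15% or more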;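 further: plate controls were DMSO wells with enzyme for no effect and buffer wells lacking MMP-2 for full effect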
Thrombin cntr – thrombin (bovine) inhibition, counter-screen for CSN hits; shares compounds with CSN deneddyl inh; bovine thrombin cleavage of Ub4-pepOG, fluorescence polarization; inhibition, % at 16.6 µM; 540 tested, 49% active; AID 720656;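 active means inhibition at or above a set limit, with a fluorescence interference ratio between 0.5 and a set maximum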
Target sequence (P00735 whole entry, looked up): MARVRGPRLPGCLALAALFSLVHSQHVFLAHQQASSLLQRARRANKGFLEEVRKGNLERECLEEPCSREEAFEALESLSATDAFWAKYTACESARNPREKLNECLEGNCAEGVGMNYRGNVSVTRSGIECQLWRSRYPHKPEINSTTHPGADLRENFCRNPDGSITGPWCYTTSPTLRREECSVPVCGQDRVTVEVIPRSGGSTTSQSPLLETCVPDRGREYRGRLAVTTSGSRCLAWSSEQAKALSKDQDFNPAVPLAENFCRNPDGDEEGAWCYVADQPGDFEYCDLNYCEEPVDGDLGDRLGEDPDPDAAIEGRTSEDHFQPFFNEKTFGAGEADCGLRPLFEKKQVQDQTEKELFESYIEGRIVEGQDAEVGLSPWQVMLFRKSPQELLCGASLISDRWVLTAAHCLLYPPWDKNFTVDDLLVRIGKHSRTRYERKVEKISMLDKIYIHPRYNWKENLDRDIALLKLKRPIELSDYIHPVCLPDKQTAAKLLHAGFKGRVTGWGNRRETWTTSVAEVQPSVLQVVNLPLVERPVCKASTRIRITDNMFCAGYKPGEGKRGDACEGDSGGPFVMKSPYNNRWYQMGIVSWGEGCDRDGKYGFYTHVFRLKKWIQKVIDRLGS
HNF4a DNA conf – change in binding of human HNF4 alpha to DNA, retest. shares compounds with HNF4A DNA FP. HNF4A-FITC DNA binding, fluorescence polarization, 1 h. activity change, % at 12.5 µM. 210 tested, 99% active; call rule not given here
NR1D1 mod conf – Rev-erb alpha (human) modulation, hit confirmation; shares compounds with Rev-erbA mod; 3,000 tested, 61% active; activation, % at 25 µM; Rev-erb alpha FITC-DNA binding, fluorescence polarization, 90 min;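 active means activation at or above a set limit, or at least 3 SD above the negative control mean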;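 further: 0% = 35 nM protein with DMSO and 100% = 750 nM protein high control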
RORg counter – affects RORgamma DNA binding in a Rev-erb alpha counter-screen | shares compounds with Rev-erbA mod | purified RORgamma protein-FITC-DNA binding, fluorescence polarization | IC50, µM | 910 tested, 8% active;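 active means Compounds whose fitted half-maximal concentration for disrupting protein-DNA binding is below 10 micromolar; the record names Rev-erb in its text, so the target is in doubt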
Active calls of the source: *; x = no result shown.

SMILES | Rev-erbA mod | aDG glyco up | CSN deneddyl inh | HNF4A DNA FP | CSN5 deneddyl | MMP-2 counter | Thrombin cntr | others
CCOC(=O)[C@]12CCCCC/C=C\1N(Cc1ccc(OC)cc1)C(=O)[C@H]2CC(=O)NCc1cccs1 | -4 | x | x | x | x | x | x
Cc1cc(C)c(NC(=O)CSCc2nc3sc(C)c(C)c3c(=O)[nH]2)c(Cl)c1 | 2 | 0 | 18 | 43* | x | x | x | HNF4a DNA conf=74*
CCCN1CCS(=O)(=O)N(Cc2cn(Cc3ccc(F)cc3)nn2)C(C(=O)OC)C1 (stereo not drawn) | -4 | x | x | x | x | x | x
Cc1nc(C)c(NC(=O)N2CCc3ccccc32)cc1NC(=O)N1CCc2ccccc21 | -4 | 1 | 4 | 4 | x | x | x
CCc1c(C)nc2cc(-c3ccc(Cl)cc3)[nH]n2c1=O | 2 | 0 | -3 | -1 | x | x | x
Cc1cc(/C=N/Nc2ccc([N+](=O)[O-])cn2)c(C)n1-c1ccc(C(=O)O)cc1 | 8 | 0 | 53* | 16 | 90* | 13 | 2
COc1ccc(Cl)cc1C(=O)Nc1cccc(-c2ccc3nncn3n2)c1 | 128* | 0 | 137* | 55* | -14 | 18* | 22* | NR1D1 mod conf=183*;RORg counter=>40
CCC(=O)/C=C1/Sc2ccc(OC)cc2N1CC | 5 | 0 | -6 | 0 | x | x | x
O=C(CN1C(=O)NC(Cc2ccccc2)C1=O)Nc1ccc(F)cc1 (stereo not drawn) | -1 | 0 | 0 | 1 | x | x | x
Cc1c(/C(O)=C2\C(=O)C(=O)N(CCN(C)C)C2c2cccnc2)cnn1-c1ccccc1 (stereo not drawn) | 2 | 0 | 0 | 0 | x | x | x
O=C(N/N=C/c1sc(=O)n(Cc2ccc(Br)cc2)c1Cl)c1ccco1 | -17 | 0 | 42* | 21 | 47 | 54* | 14
Nc1c(C(=O)O)sc2nc(-c3ccccc3)cc(-c3ccccc3)c12 | -6 | 0 | 2 | 18 | x | x | x
CN(C)c1ccc(/C=C/C(=O)c2cccnc2)cc1 | 2 | 0 | 49* | 3 | 52* | -43* | 45*
CCOC(=O)[C@@]12CCCC=C1N(CCc1ccc(Cl)cc1)C(=O)[C@H]2CC(=O)NCC1CCCCC1 | 1 | x | x | x | x | x | x
CCCN1CCc2c(sc(NC(=O)c3ccc(S(=O)(=O)N(C)c4ccccc4)cc3)c2C(=O)NC)C1 | 0 | 0 | 42* | 67* | 179* | -1 | 12
COc1ccccc1N1C(=O)S/C(=C\c2ccc(C)s2)C1=O | -2 | 0 | 27 | 43* | x | x | x | HNF4a DNA conf=76*
CC1CCC2(CCC(=O)N2CCCOC(=O)NC(C)(C)C)CC1 (stereo not drawn) | -3 | x | x | x | x | x | x
C=CCN1C(=O)/C(=C\C=C2\N(C)c3ccccc3C2(C)C)SC1=S | 25* | 1 | 72* | 108 | 117* | -35* | -54 | NR1D1 mod conf=39*;RORg counter=>40
Cc1cc(=O)oc2cc3oc(=O)cc(C)c3cc12 | 0 | 0 | 1 | 3 | x | x | x
CC(C)OC(=O)CN1C(=O)S/C(=C/c2ccc(N3CCCCC3)o2)C1=O | -6 | 0 | 51* | 9 | 73* | -114* | -73
CC(NCc1ccco1)C(=O)N1CCN(c2ccc(F)cc2)CC1 (stereo not drawn) | -4 | x | x | x | x | x | x
CCCCC(CC)CO (stereo not drawn) | 4 | 0 | -2 | 0 | x | x | x
COc1ccc(CNC(=O)O[C@H]2CC[C@@]34CCCN3C(=O)CCC[C@H]4C2)cc1 | -4 | x | x | x | x | x | x
O=[N+]([O-])c1ccc(N/N=C/c2sc(N3CCOCC3)nc2-c2ccccc2)c(S(=O)(=O)Nc2ccccc2Cl)c1 | 24* | -1 | 51* | 60* | 83* | -4 | 36* | NR1D1 mod conf=2
Cc1ccc(NC(=O)c2ccc(NCc3ccco3)c([N+](=O)[O-])c2)cc1Cl | 1 | 0 | 90 | 47* | x | x | x | HNF4a DNA conf=93*
SMILES | Rev-erbA mod | aDG glyco up | CSN deneddyl inh | HNF4A DNA FP | CSN5 deneddyl | MMP-2 counter | Thrombin cntr | others
CCN1/C(=C/c2ccc3cc(C)ccc3[n+]2CC)Sc2cc(C)c(C)cc21 | 20* | 4 | 50* | 107* | 29 | 7 | 43 | NR1D1 mod conf=22*
CCS(=O)(=O)Nc1cccc(C2=NN(S(=O)(=O)CC)C(c3ccccc3)C2)c1 (stereo not drawn) | 2 | 0 | 10 | 55* | x | x | x | HNF4a DNA conf=79*
COc1ccc(OC)c2c1sc(=NC(=O)C(C)(C)C)n2C | -1 | 0 | 2 | 1 | x | x | x
O=c1[nH]cnc2c1ncn2C1O[C@H](CO)[C@@H](O)[C@H]1O (stereo partly drawn) | -3 | x | x | x | x | x | x
CN(C)c1ccc(/C=C(/C(=O)c2ccc(Cl)cc2Cl)n2cncn2)cc1 | 21* | 0 | 79* | 92* | 93* | -23* | 70* | NR1D1 mod conf=18*
COCC#Cc1ccc(CC[C@H]2O[C@H]3CC[C@@H](CO)O[C@H]3C[C@H]2n2cc(C3CC3)nn2)cc1 | 8 | x | x | x | x | x | x
CCCCN(C(=O)CSc1nn(-c2ccc(F)cc2)c(=S)s1)c1c(N)n(CCCC)c(=O)[nH]c1=O | -5 | 0 | 5 | 0 | x | x | x
CN(C)c1ccc(C=c2c3cc(O)ccc3n3c2cc(-c2ccccc2)[n+]3C)cc1 | 22* | -1 | 138* | 161 | -60 | 100* | 68* | NR1D1 mod conf=-2
Cc1c(N2C(=O)/C(=C\c3ccc(N(C)C)cc3)N(C)C2=S)c(=O)n(-c2ccccc2)n1C | 25* | 0 | 75* | 44* | 85* | -7 | 68* | NR1D1 mod conf=20*
COc1ccc(-c2cc(-c3nnc(SCC(=O)NC4CCCCC4)n3N)[nH]n2)cc1 | -4 | x | x | x | x | x | x
COc1ccc(C(C)=O)cc1COC(=O)c1c(C)noc1C | -6 | 0 | 1 | -6 | x | x | x
Cc1ccc(NC(=O)c2ccc(NCC3CCCO3)c([N+](=O)[O-])c2)cc1Cl (stereo not drawn) | -7 | 0 | 41* | 37* | x | x | x | HNF4a DNA conf=54*

Source: PubChem BioAssay (Sanford-Burnham Center for Chemical Genomics)
